The results in this text go back to ChEMBL document CHEMBL1125185, “Nonpeptide angiotensin II receptor antagonists: the discovery of a series of N-(biphenylylmethyl)imidazoles as potent, orally active antihypertensives” (J Med Chem, 1991).

Molecules are shown by their SMILES. The source made the active and inactive calls. The rule behind the calls is not given here.

Data set [1] has as its system Rattus norvegicus. Nature of the data set: Effective dose that lowers the blood pressure 30 mmHg after peroral administration. It counts as functional. The settings on record: po. The essentials:
(§1)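 Renal artery-ligated conscious rats (4-6 per dose) received compound iv or po. ED30 is the dose lowering blood pressure by 30 mmHg. It was calculated by linear regression of mean maximal decreases, using at least three doses from the linear part of the dose-response curve.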

Data set [2] deals with Rattus norvegicus. Kind of data set: Blood pressure lowering activity in renal hypertensive rats after intravenous administration. It counts as functional. The essentials:
(§2)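 Male Sprague-Dawley CD rats had the left renal artery ligated under hexobarbital (100 mg/kg ip). Six days later the jugular vein and carotid artery were cannulated under hexobarbital (90 mg/kg ip). Compound was given intravenously to the conscious hypertensive rats while mean arterial pressure was recorded.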

Data set [3] in a line: Ionization constant for the compound. It counts as physicochemical, Rattus norvegicus.
Data set [4] deals with Rattus norvegicus. Nature of the data set: Effective dose that lowers the blood pressure 30 mmHg after intravenous administration. It counts as functional. The essentials: as §1
The target in another data set is T1, Angiotensin II receptor (Rattus norvegicus, UniProt P29089+P25095+P35351).
T1 sequence (P29089 whole entry): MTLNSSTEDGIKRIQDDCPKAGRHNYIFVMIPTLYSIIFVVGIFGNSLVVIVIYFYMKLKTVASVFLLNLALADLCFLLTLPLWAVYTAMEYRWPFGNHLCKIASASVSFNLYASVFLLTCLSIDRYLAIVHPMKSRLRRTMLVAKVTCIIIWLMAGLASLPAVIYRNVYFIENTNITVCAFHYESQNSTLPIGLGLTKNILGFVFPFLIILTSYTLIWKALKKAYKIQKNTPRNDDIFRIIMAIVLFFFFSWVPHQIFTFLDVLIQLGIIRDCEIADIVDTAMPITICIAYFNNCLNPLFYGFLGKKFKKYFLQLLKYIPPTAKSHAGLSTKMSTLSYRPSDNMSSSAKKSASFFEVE
T1 sequence (P25095 whole entry): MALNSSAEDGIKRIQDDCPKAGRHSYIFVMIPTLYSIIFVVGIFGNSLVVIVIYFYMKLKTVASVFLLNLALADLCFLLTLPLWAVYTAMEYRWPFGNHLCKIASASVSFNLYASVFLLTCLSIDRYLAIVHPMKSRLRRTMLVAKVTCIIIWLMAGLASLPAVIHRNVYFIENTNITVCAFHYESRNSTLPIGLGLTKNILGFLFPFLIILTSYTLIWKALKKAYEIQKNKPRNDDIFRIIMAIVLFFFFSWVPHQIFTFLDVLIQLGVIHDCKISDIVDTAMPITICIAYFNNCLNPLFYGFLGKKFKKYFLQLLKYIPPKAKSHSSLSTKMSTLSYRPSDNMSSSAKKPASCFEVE
T1 sequence (P35351 whole entry): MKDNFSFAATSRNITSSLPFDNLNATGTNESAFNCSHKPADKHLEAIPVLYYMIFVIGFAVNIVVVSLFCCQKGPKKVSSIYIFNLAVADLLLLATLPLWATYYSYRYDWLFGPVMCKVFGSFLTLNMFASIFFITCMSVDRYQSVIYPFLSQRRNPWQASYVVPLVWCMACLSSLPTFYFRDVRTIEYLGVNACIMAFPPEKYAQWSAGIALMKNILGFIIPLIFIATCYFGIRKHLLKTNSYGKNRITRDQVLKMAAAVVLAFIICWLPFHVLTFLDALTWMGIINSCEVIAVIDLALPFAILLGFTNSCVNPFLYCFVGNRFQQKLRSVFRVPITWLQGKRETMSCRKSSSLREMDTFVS
Nature of the data set: Inhibition of radioligand [3H]angiotensin II binding to angiotensin II receptor of rat adrenal cortical membrane. The essentials: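 Rat adrenal cortical microsomes came from male Sprague-Dawley CD rats (300-400 g) and were prepared at 4 °C in sucrose/EDTA/Tris pH 7.4. Samples were filtered and counted, in duplicate. Specific binding was defined with 1 µM unlabeled AII. IC50 was taken from the linear portion of the displacement curve.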

Data set [5] deals with Rattus norvegicus. Nature of the data set: Blood pressure lowering activity in renal hypertensive rats after peroral administration. The class given is functional. The essentials:
(§3)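 Conscious male Sprague-Dawley CD rats, six days after left renal artery ligation and with jugular and carotid cannulae, were dosed by oral gavage at 1-100 mg/kg (4-6 rats/dose). Mean arterial pressure was monitored for 3 h.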

For data set [6], the system named is Rattus norvegicus. Nature of the data set: Blood pressure lowering activity in renal hypertensive rats after intravenous administration; no drop in blood pressure or a statistically insignificant drop in blood pressure was observed (in vivo). It counts as functional. The essentials: as §2
The subject of data set [7] is Rattus norvegicus. Kind of data set: Blood pressure lowering activity in renal hypertensive rats after peroral administration; Inactive indicates fail to cause significant drop in blood pressure even at 100 mg/kg. The class given is functional, organism-based. Also noted: dose 100 mg/kg. The essentials: as §3
Data set [8] deals with Rattus norvegicus. Nature of the data set: Blood pressure lowering activity in renal hypertensive rats after peroral administration; no drop in blood pressure or a statistically insignificant drop in blood pressure was observed (in vivo). The class given is functional. The essentials: as §3
For data set [9], the system named is Rattus norvegicus. Kind of data set: These values indicate drop in blood pressure activity in renal hypertensive rats after peroral administration; NA=not active indicates fail to cause drop in blood pressure even at 30 mg/Kg (in vivo). The class given is functional, organism-based.
Data set [10] deals with Rattus norvegicus. Nature of the data set: Blood pressure lowering activity in renal hypertensive rats after peroral administration; NA=not active indicates fail to cause drop in blood pressure even at 100 mg/Kg (in vivo). It counts as functional, organism-based. The essentials: as §3
Data set [11] relates to Rattus norvegicus. Nature of the data set: Blood pressure lowering activity in renal hypertensive rats after intravenous administration; NA=not active indicates fail to cause drop in blood pressure even at 100 mg/Kg (in vivo). It counts as functional, organism-based. The essentials:
as §2

The molecule `CCCCc1nc(Cl)c(C=O)n1Cc1ccc(-c2ccccc2C(=O)O)cc1` gave an ED30 with Rattus norvegicus [1] of 1.7 mg/kg. This molecule returned an Activity with Rattus norvegicus [2] of 10 mg/kg.

Regarding `CCCCc1nc(Cl)c(CO)n1Cc1ccc(-c2ccccc2-c2nnn[nH]2)cc1` [LOSARTAN], the ED30 came out at 0.59 mg/kg in the data set with Rattus norvegicus [1] and 0.8 mg/kg in the data set on Rattus norvegicus [4]. In data set [3], this molecule yielded a pKa of 6.

As to `CCCCc1nc(Cl)c(CO)n1Cc1ccc(-c2ccccc2C(=O)O)cc1`, the ED30 with Rattus norvegicus [1] stood at 11 mg/kg. Also, the pKa in data set [3] worked out at 5. The molecule further yielded an Activity in the data set on Rattus norvegicus [2] of 3 mg/kg.

On Angiotensin II receptor, `CCCCc1nc(Cl)c(CO)n1Cc1ccc(-c2ccccc2C(=O)NO)cc1` gave an IC50 of 4.1 µM. In addition, the pKa in data set [3] worked out at 10.5. Moreover, the results for the Activity in the data set on Rattus norvegicus [5] and with Rattus norvegicus [6] were above 30 mg/kg and above 3 mg/kg, respectively.

For the molecule `CCCCc1nc(Cl)c(CO)n1Cc1ccc(-c2ccccc2C(=O)NOC)cc1`, the pKa in data set [3] amounted to 10.9. The result in the data set with Rattus norvegicus [7] was inactive. The molecule also had an Activity in the data set with Rattus norvegicus [2] of 10 mg/kg.

`CCCCc1nc(C(F)(F)F)c(CO)n1Cc1ccc(-c2ccccc2-c2nn[nH]n2)cc1` showed an Activity in the data set with Rattus norvegicus [8] above 3 mg/kg. In the data set with Rattus norvegicus [4], this molecule yielded an ED30 of 0.53 mg/kg.

For the molecule `CCCCc1nc(Cl)c(CO)n1Cc1ccc(-c2ccccc2C(=O)NS(=O)(=O)c2ccccc2)cc1`, the pKa in data set [3] stood at 8.44. Also, the outcome in the data set with Rattus norvegicus [9] was inactive. Besides, the Activity in the data set with Rattus norvegicus [6] was above 3 mg/kg.

With `CC/C=C/c1nc(Cl)c(CO)n1Cc1ccc(-c2ccccc2C(=O)O)cc1`, the ED30 with Rattus norvegicus [1] was 3.6 mg/kg; with Rattus norvegicus [4], 1 mg/kg.

Regarding `CCCCc1ncc(CO)n1Cc1ccc(-c2ccccc2-c2nn[nH]n2)cc1`, the result in the data set on Rattus norvegicus [10] and in the data set on Rattus norvegicus [11] was inactive.

One may read the pKa as the pH at which an ionisable group is half protonated. A low value points to a group that gives up its proton readily. For orientation: IC50 means the concentration at which inhibition is half-maximal. Lower therefore signals inhibition by little substance.
